Results from different studies.
Lines come from different studies, so protocols differ. Converted amounts (≈) assume the structure as drawn.
Organism: Acinetobacter baumannii
Read-out: microbial growth

Compound | technique | strain | setting | MIC [µg/mL]
Cc1c(NN=C(C#N)C2=NC(=O)CS2)c(=O)n(-c2ccccc2)n1C | broth dilution | – | – | 0.43 (≈ 1.21 µM)
CN[C@@H]1[C@H](O)[C@H](NC)[C@H]2O[C@@]3(O)C(=O)C[C@@H](C)O[C@H]3O[C@@H]2[C@H]1O | broth dilution | ATCC19606 | – | > 200
COc1ccc2cc1Oc1cc(ccc1OC)CCC(N[C@@H]1CCCc3ccccc31)CCCC2 (some centres unmarked) | broth dilution | ATCC19606 | – | > 100
CC(=O)C1=C(O)C(CC(C)C)NC1=O (centres unmarked) | – | ATCC19606 | – | > 200
Fc1c(F)c(F)c(-c2c(F)c(F)c(F)c(F)c2F)c(F)c1F | – | ATCC19606 | – | > 250
COC(=O)c1cc(-c2cccc(NC(=S)Nc3cccc(Cl)c3)c2)on1 | broth dilution | BAA1605 | – | > 64
Cc1cc(/C=C2\Sc3ccccc3N2CCCN2CCC(C)CC2)c2ccccc2[n+]1C.[I-] | broth dilution | ATCC19606 | drug-resistant strain | 16
Fc1c(F)c(F)c(F)c(F)c1F | – | ATCC19606 | – | > 250
CN[C@H](CC(C)C)C(=O)N[C@H]1C(=O)N[C@@H](CC(N)=O)C(=O)N[C@H]2C(=O)N[C@H]3C(=O)N[C@H](C(=O)N[C@H](C(=O)O)c4cc(O)cc(O)c4-c4cc3ccc4O)[C@H](O)c3ccc(c(Cl)c3)Oc3cc2cc(c3O[C@@H]2O[C@H](CO)[C@@H](O)[C@H](O)[C@H]2O[C@H]2C[C@](C)(N)[C@H](O)[C@H](C)O2)Oc2ccc(cc2Cl)[C@H]1O | broth dilution | ATCC19606 | drug-resistant strain | 64 (≈ 44.2 µM)
CCOC(=O)c1cc(-c2cccc(NC(=O)Nc3ccc(Cl)c(Cl)c3)c2)on1 | broth dilution | BAA1605 | – | > 64
C[n+]1ccc(/C=C2\Sc3ccccc3N2CCCN2CCCCC2)c2ccccc21.[I-] | broth dilution | ATCC19606 | drug-resistant strain | 64
COC(=O)c1cc(-c2cccc(NC(=O)Nc3cccc(Br)c3)c2)on1 | broth dilution | BAA1605 | – | > 64
C[n+]1c(/C=C/c2c[nH]c3ccccc23)cc(/C=C2\Sc3ccccc3N2CCCN2CCCC2)c2ccccc21.[I-] | broth dilution | ATCC19606 | drug-resistant strain | 32
COC(=O)c1cc(-c2cccc(NC(=O)Nc3ccccc3OC)c2)on1 | broth dilution | BAA1605 | – | > 64
